Laboratory results taken from PubChem BioAssay AID488902 (Broad Institute, 2010).
Calls of active or inactive are those of the source.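 Rule for the calls: active = rising caspase curve whose AC50 is at most ten times the top dose tested; inconclusive = flat fit between 30 and 70%, or a poor fit; inactive = the rest.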

Tests used:
[1] = apoptosis induction in WT mouse fibroblasts – cell-based, wild-type MEF, Caspase-Glo luminescence, dry powder, counter-screen for A1 (Bcl2-A1) inhibitor project, dose response (AID 488902); details: wild-type MEF caspase activation, Caspase-Glo luminescence, 3 h
Outline: (§1)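 Test system: unprimed wild-type MEF cells. Technique: luminescence with CaspaseGlo reagent, 1:1 dilution in 50 mM HEPES. Compound dosing: dose-response series from dry powder, 100 nL pinned per well. Read-out: caspase activation. Timing: compound 3 h at 37 °C, 5% CO2, caspase reagent 1 h.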

[2] = tested on: wild-type MEF caspase activation, Caspase-Glo luminescence, 3 h; test: as above
Outline: as §1

| SMILES | caspase activation ([1]; at 150 µM (top of the series)) | also measured |
| --- | --- | --- |
| CC(=O)OC(C)(C)/C=C/C(=O)[C@](C)(O)C1[C@H](O)C[C@@]2(C)C3CC=C4C(C[C@H](O)C(=O)C4(C)C)[C@]3(C)C(=O)C[C@]12C (stereo not given in full) | 0.64% (inactive) | – |
| O=C(CCl)N=c1sccn1Cc1ccccc1Cl | 0.637% (inactive) | – |
| CC(=O)N[C@H]1[C@H](O[C@H]2CC[C@@]3(C)C(CC[C@]4(C)C3CC=C3[C@@H]5CC(C)(C)CC[C@]5(C(=O)OC5OCC(O)C(O)C5O)C(O)C[C@]34C)C2(C)C)O[C@H](COC2OCC(O)C(OC3OCC(O)C(O)C3O)C2O)[C@@H](O[C@@H]2O[C@@H](C)[C@H](O)[C@@H](O)[C@H]2O[C@@H]2O[C@@H](C)[C@H](O)[C@@H](O)[C@H]2O)[C@@H]1O (stereo not given in full) | – | caspase activation ([1]; at 135 µM (top of the series)): -0.32% (inactive) |
| COc1cc(/C=C(/C#N)c2nc3ccccc3[nH]2)ccc1OCC(=O)Nc1ccccc1C(C)C | 0.773% (inactive) | – |
| Cc1c(CCOC(=O)c2ccc(N3CCOCC3)c([N+](=O)[O-])c2)sc[n+]1CC#N | 0.157% (inactive) | – |
| CCc1nnc(NC(=O)c2nc(S(=O)(=O)Cc3ccccc3)ncc2Cl)s1 | -0.316% (inactive) | – |
| Cc1cc(C(=O)CCl)c(C)n1CCc1ccc(Cl)cc1 | – | AC50 [2]: 16.3 µM |
| COc1cccc(C(=O)C(C#N)=C(SC)SC)c1 | -1.91% (inactive) | – |
| Cc1ccc(CS(=O)(=O)c2ncc(Cl)c(C(=O)Nc3nnc(C(C)C)s3)n2)cc1 | -1.41% (inactive) | – |
| CC(C)(C)n1nc(-c2ccc(Cl)cc2)c2c(N)ncnc21 | 2.53% (inactive) | – |
| COc1cc(CN2CCN(c3cc(C)ccc3C)CC2)ccc1O | – | AC50 [2]: > 150 µM (inactive) |
| C/C1=C/C(=O)O[C@@H]2C[C@@H](CC[C@H](C)/C=C\CC1)O[C@@](O)(C1CSC(=O)N1)C2 (stereo not given in full) | 0.912% (inactive) | – |
| CCSc1nnc(NC(=O)c2nc(S(=O)(=O)Cc3ccc(F)cc3)ncc2Cl)s1 | -2.01% (inactive) | – |
| Cc1cccc(NC(=O)/C(C#N)=C/c2cn(CC(=O)NCc3ccco3)c3ccccc23)c1 | – | AC50 [2]: 4.34 µM |
| C=C1[C@@H](C)[C@H]2[C@H](Cc3ccccc3)NC(=O)[C@]23OC(=O)/C=C\[C@H](O)CCC[C@@H](C)C/C=C/[C@H]3[C@@H]1O | 0.465% (inactive) | – |
| O=C(Oc1cccc(/C=N/Nc2nc(Nc3ccccc3)nc(N3CCOCC3)n2)c1)c1ccco1 | 0.0158% (inactive) | – |
| Cn1c(=NC(=O)CCl)sc2ccccc21 | 0.0802% (inactive) | – |
| Cc1cccc(CS(=O)(=O)c2ncc(Cl)c(C(=O)Nc3nnc(C(C)C)s3)n2)c1 | -1.13% (inactive) | – |
| CCc1cc2c(=O)c(-c3cnn(-c4ccccc4)c3)c(C)oc2cc1OCC(=O)Nc1cccc(C)c1 | – | AC50 [2]: 2.93 µM |
| COc1ccc(N(C(=O)CCl)C(C(=O)NCCc2ccccc2)c2cccs2)cc1Cl (stereo not given) | – | AC50 [2]: 15.5 µM |
| CCOC(=O)CSC1=N/C(=C/c2ccc(-n3cncn3)cc2)C(=O)N1C(C)=O | 2.7% (inactive) | – |
| C=C1[C@@H](C)[C@H]2[C@H](Cc3ccccc3)NC(=O)[C@]23[C@H](OC(C)=O)/C=C/[C@](C)(O)C(=O)[C@@H](C)C/C=C/[C@H]3[C@@H]1O | -0.119% (inactive) | – |
| Cc1ccc(Sc2c([N+](=O)[O-])c(=O)n(C)c3ccccc23)cc1 | 1.56% (inactive) | – |
| Nc1nc(F)nc2c1ncn2[C@@H]1O[C@H](CO)[C@@H](O)[C@H]1O | -0.43% (inactive) | – |
| Cc1c(C=O)c(C=O)c(C)n1Cc1ccccc1 | 1.13% (inactive) | – |
